Data as given in ChEMBL document CHEMBL1212693, “Dorsomorphin inhibits BMP signals required for embryogenesis and iron metabolism” (Nat Chem Biol, 2008).
Active and inactive are the calls of the source. No cut-off for these calls is given here.

Key:
Mus musculus [1] = organism: Mus musculus; test: Inhibition of ALK3-mediated Smad-5 phosphorylation in BMPR2 deficient mouse PASMC at 10 uM by immunoblot analysis
Method in brief: (§1)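 BMPR-II–deficient mouse PASMCs (RPMI, 10% FBS) transiently transfected with constitutively active ALK2, ALK3 or ALK6 cDNA, or plasmid-only control. Incubated with or without compound (10 µM). Extracts lysed in SDS buffer, run on SDS-PAGE and immunoblotted for phospho-SMAD1/5/8; quantitated by phosphorimager.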

Danio rerio [2] = organism: Danio rerio; test: Inhibition of BMPR1 in zebrafish assessed as severity of embryonic axis dorsalization at 0.2 uM treated at 3 hrs post-fertilization measured at 48 hrs; parameters: scale not given: the % may be the effect or the level left
Danio rerio [3] = organism: Danio rerio; test: Inhibition of BMPR1 in zebrafish assessed as penetrance of normal embryonic axis dorsalization at 10 uM treated continuously from 2 hrs post-fertilization measured after 48 hrs; parameters: scale not given: the % may be the effect or the level left
Mus musculus [4] = organism: Mus musculus; test: Inhibition of ALK3-mediated Smad-1 phosphorylation in BMPR2 deficient mouse PASMC at 10 uM by immunoblot analysis; method in brief: as §1
Mus musculus [5] = test: Inhibition of iron-dextran conjugate-induced Smad-8 phosphorylation in C57BL/6 mouse at 23 ug/g, iv after 1 hr; type: functional, organism-based
Danio rerio [6] = organism: Danio rerio; test: Inhibition of BMPR1 in zebrafish assessed as penetrance of normal embryonic axis dorsalization at 10 uM treated continuously from 8 hrs post-fertilization measured at 48 hrs; parameters: scale not given: the % may be the effect or the level left
Mus musculus [7] = organism: Mus musculus; test: Inhibition of BMPR1-mediated Smad-1 phosphorylation in BMP4-stimulated mouse BMPR2 deficient PASMC at 4 uM treated 30 mins before BMP4 challenge measured after 30 mins by immunoblot analysis
Method in brief: (§2)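 PASMCs (wild-type or BMPR-II–deficient) were kept 24 h in RPMI with 0.5% FCS, preincubated 30 min with compound or vehicle, then stimulated 30 min with recombinant BMP (10 ng ml−1). Extracts in SDS-lysis buffer were immunoblotted for phospho-SMAD1/5/8, with total SMAD1 and α-tubulin as loading controls. Bands were quantitated by phosphorimager.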

Danio rerio [8] = organism: Danio rerio; test: Inhibition of BMPR1 in zebrafish assessed as increase in egr2b expression at 10 uM treated at 12 hrs post-fertilization measured at 48 hrs
Danio rerio [9] = test: Inhibition of iron-dextran conjugate-induced Smad-8 phosphorylation in zebrafish at 23 ug/g, iv after 1 hr relative to control; type: functional
Danio rerio [10] = organism: Danio rerio; test: Inhibition of BMPR1-mediated osteoblast differentiation in zebrafish assessed as decrease in alkaline phosphatase level at 1 to 4 uM treated at 24 hrs post-fertilization measured on day 10 post-fertilization
Danio rerio [11] = organism: Danio rerio; test: Inhibition of BMPR1 in zebrafish assessed as penetrance of mild embryonic axis dorsalization at 10 uM treated continuously from 2 hrs post-fertilization measured after 48 hrs; parameters: scale not given: the % may be the effect or the level left
Method in brief: (§3)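 Compound added at the stated times and concentrations. Gross morphology scored visually at up to 48 h.p.f. for dorsalization of the embryonic axis.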

Mus musculus [12] = test: Inhibition of iron-dextran conjugate-induced hepcidin mRNA expression in C57BL/6 mouse at 10 mg/kg, iv after 6 hrs by qRT-PCR analysis; type: functional, organism-based; parameters: dose 10 mg/kg
Mus musculus [13] = organism: Mus musculus; test: Inhibition of BMPR1-mediated Smad-5 phosphorylation in BMP7-stimulated mouse PASMC at 4 uM treated 30 mins before BMP7 challenge measured after 30 mins by immunoblot analysis
Method in brief: (§4)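 Wild-type mouse PASMCs were kept in RPMI with 0.5% FCS for 24 h. They were preincubated with compound or vehicle for 30 min, then stimulated for 30 min with recombinant BMP2, BMP4, BMP6 or BMP7 at 10 ng ml−1. Lysates in SDS buffer were immunoblotted with anti-phospho-SMAD1/5/8. Total SMAD1 and α-tubulin served as loading controls, and bands were quantified by phosphorimager.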

Danio rerio [14] = organism: Danio rerio; test: Inhibition of BMPR1 in zebrafish assessed as penetrance of normal embryonic axis dorsalization at 10 uM treated continuously from 10 hrs post-fertilization measured at 48 hrs; parameters: scale not given: the % may be the effect or the level left
Mus musculus [15] = organism: Mus musculus; test: Inhibition of BMPR1-mediated Smad-8 phosphorylation in BMP4-stimulated mouse BMPR2 deficient PASMC at 4 uM treated 30 mins before BMP4 measured after 30 mins by immunoblot analysis
Mus musculus [16] = organism: Mus musculus; test: Inhibition of BMPR1-mediated Smad-1 phosphorylation in BMP6-stimulated mouse PASMC at 4 uM treated 30 mins before BMP6 challenge measured after 30 mins by immunoblot analysis; method in brief: as §2
Danio rerio [17] = organism: Danio rerio; test: Inhibition of BMPR1 in zebrafish assessed as penetrance of mild embryonic axis dorsalization at 1 uM treated at 3 hrs post-fertilization measured at 48 hrs; parameters: scale not given: the % may be the effect or the level left; method in brief: as §3
[18] = (§5) Inhibition of BMPR1-mediated Smad-5 phosphorylation in BMP4-stimulated mouse PASMC treated 30 mins before BMP4 challenge measured after 30 mins by immunoblot analysis
Method in brief: (§6)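 Mouse PASMCs were held 24 h in RPMI with 0.5% FCS. They were preincubated 30 min with test agent, noggin or vehicle, then exposed to recombinant BMP4 for 30 min. SDS lysates were immunoblotted for phospho-SMAD1/5/8 and bands quantified by phosphorimager. Dose-dependence was fitted as a Hill plot.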

Mus musculus [19] = organism: Mus musculus; test: as §5; method in brief: as §6
Danio rerio [20] = organism: Danio rerio; test: Inhibition of BMPR1 in zebrafish assessed as severity of embryonic axis dorsalization at 10 uM treated at 2 to 6 hrs post-fertilization measured at 48 hrs; parameters: scale not given: the % may be the effect or the level left
Danio rerio [21] = organism: Danio rerio; test: Inhibition of BMPR1 in zebrafish assessed as penetrance of moderate embryonic axis dorsalization at 1 uM treated at 3 hrs post-fertilization measured at 48 hrs; parameters: scale not given: the % may be the effect or the level left; method in brief: as §3
Danio rerio [22] = organism: Danio rerio; test: Inhibition of BMPR1 in zebrafish assessed as penetrance of normal embryonic axis dorsalization at 10 uM treated continuously from 6 hrs post-fertilization measured at 48 hrs; parameters: scale not given: the % may be the effect or the level left
Danio rerio [23] = organism: Danio rerio; test: Inhibition of BMPR1 in zebrafish assessed as severity of embryonic axis dorsalization at 10 uM treated continuously from 8 hrs post-fertilization measured at 48 hrs; parameters: scale not given: the % may be the effect or the level left
Danio rerio [24] = organism: Danio rerio; test: Toxicity in zebrafish assessed as morphological changes at 1 to 4 uM treated at 24 hrs post-fertilization measured on day 10 post-fertilization; type: organism-based; settings: in vivo
Method in brief: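 WT zebrafish embryos were raised in E3 containing phenylthiourea and exposed from 1 d.p.f. to compound (1–4 µM) or DMSO. From 5 d.p.f. larvae were fed 1 h every other day, with medium renewed after each feeding. At 10 d.p.f. they were calcein-stained and checked by brightfield microscopy for gross morphology and function.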

Danio rerio [25] = organism: Danio rerio; test: Inhibition of BMPR1 in zebrafish assessed as penetrance of mild embryonic axis dorsalization at 10 uM treated continuously from 8 hrs post-fertilization measured at 48 hrs; parameters: scale not given: the % may be the effect or the level left; method in brief: as §3
Danio rerio [26] = organism: Danio rerio; test: Inhibition of BMPR1 in zebrafish assessed as penetrance of normal embryonic axis dorsalization at 10 uM treated at 6 to 8 hrs post-fertilization measured at 48 hrs; parameters: scale not given: the % may be the effect or the level left
Danio rerio [27] = organism: Danio rerio; test: Inhibition of BMPR1 in zebrafish assessed as penetrance of normal embryonic axis dorsalization at 10 uM treated continuously from 4 hrs post-fertilization measured after 48 hrs; parameters: scale not given: the % may be the effect or the level left
Mus musculus [28] = organism: Mus musculus; test: Inhibition of BMPR1-mediated Smad-5 phosphorylation in BMP4-stimulated mouse PASMC at 4 uM treated 30 mins before BMP4 challenge measured after 30 mins by immunoblot analysis; method in brief: as §4
Danio rerio [29] = organism: Danio rerio; test: Inhibition of BMPR1 in zebrafish assessed as penetrance of moderate embryonic axis dorsalization at 10 uM treated at 6 to 8 hrs post-fertilization measured at 48 hrs; parameters: scale not given: the % may be the effect or the level left; method in brief: as §3

## c1cc(-c2cnn3cc(-c4ccc(OCCN5CCCCC5)cc4)cnc23)ccn1 [DORSOMORPHIN]
Mus musculus [1]
  inhibition: Active
Danio rerio [2]
  Activity: 0%
Danio rerio [3]
  Activity: 0%
Mus musculus [4]
  inhibition: Active
Mus musculus [5]
  inhibition: Active
Danio rerio [6]
  Activity: 15%
Mus musculus [7]
  inhibition: Active
Danio rerio [8]
  Activity: Active
Danio rerio [9]
  fold change (FC): 3
Danio rerio [10]
  inhibition: Active
Danio rerio [11]
  Activity: 0%
Mus musculus [12]
  inhibition: Active
Mus musculus [13]
  inhibition: Active
Danio rerio [14]
  Activity: 100%
Mus musculus [15]
  inhibition: Active
Mus musculus [16]
  inhibition: Active
Danio rerio [17]
  Activity: 0%
[18]
  IC50: 470 nM
Mus musculus [19]
  inhibition: Dose-dependent effect
Danio rerio [20]
  Activity: 39%
Danio rerio [21]
  Activity: 0%
Danio rerio [22]
  Activity: 0%
Danio rerio [23]
  Activity: 0%
Danio rerio [24]
  Activity: Non-toxic
Danio rerio [25]
  Activity: 85%
Danio rerio [26]
  Activity: 0%
Danio rerio [27]
  Activity: 0%
Mus musculus [28]
  inhibition: Active
Danio rerio [29]
  Activity: 5%
